Data published in ChEMBL document CHEMBL1141591, “Lipophilic modifications to dinucleoside polyphosphates and nucleotides that confer antagonist properties at the platelet P2Y12 receptor” (J Med Chem, 2008).
Calls of active or inactive are those of the source. No cut-off for these calls is given here.

Columns and labels:
[1] = target: P2Y purinoceptor 12 (Homo sapiens) (UniProt Q9H244); test: Antagonist activity at P2Y12 receptor assessed as inhibition of 2-MeS-ADP-induced human platelet aggregation; assay type: functional
Sequence of P2Y purinoceptor 12 (Homo sapiens) (Q9H244 whole entry): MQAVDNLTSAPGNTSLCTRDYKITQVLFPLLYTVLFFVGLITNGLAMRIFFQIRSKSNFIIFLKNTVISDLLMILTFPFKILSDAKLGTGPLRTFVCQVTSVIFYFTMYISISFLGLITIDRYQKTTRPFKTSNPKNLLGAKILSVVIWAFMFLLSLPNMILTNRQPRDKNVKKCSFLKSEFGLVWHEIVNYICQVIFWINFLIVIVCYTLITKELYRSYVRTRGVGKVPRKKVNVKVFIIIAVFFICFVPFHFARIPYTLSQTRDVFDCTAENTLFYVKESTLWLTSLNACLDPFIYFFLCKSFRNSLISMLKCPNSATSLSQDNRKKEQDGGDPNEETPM
In short: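 Washed human platelets (ACD-anticoagulated blood, PGI2/apyrase washes) with 1 mg/mL fibrinogen at 37 °C, stirred. Concentration–response curves to 2-MeS-ADP were run alone and with antagonist at 1, 3, 10, 30 or 100 µM. Aggregation was read optically. Schild (Arunlakshana-Schild) analysis gave KB and slope.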

[2] = target: P2Y purinoceptor 12 (Homo sapiens) (UniProt Q9H244); test: Reversal of antagonist activity at P2Y12 receptor in human washed platelets pretreated at 50 uM for 3 mins before addition of 2-Me-S-ADP and fibrinogen; assay type: functional
In short: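 Washed human platelets were incubated with 50 µM antagonist for 3 min at 37 °C without fibrinogen. One set was then stimulated directly with 2-MeS-ADP plus fibrinogen. The other set was centrifuged once, resuspended in drug-free medium, and then stimulated. Optical aggregation was monitored for 6–8 min.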

[3] = target: T1, P2Y purinoceptor 2 (Homo sapiens, UniProt P41231); test: Agonist activity at P2Y2 receptor expressed in human 1321 cells by calcium mobilization assay; assay type: functional, cell-based
T1 sequence (P41231 whole entry): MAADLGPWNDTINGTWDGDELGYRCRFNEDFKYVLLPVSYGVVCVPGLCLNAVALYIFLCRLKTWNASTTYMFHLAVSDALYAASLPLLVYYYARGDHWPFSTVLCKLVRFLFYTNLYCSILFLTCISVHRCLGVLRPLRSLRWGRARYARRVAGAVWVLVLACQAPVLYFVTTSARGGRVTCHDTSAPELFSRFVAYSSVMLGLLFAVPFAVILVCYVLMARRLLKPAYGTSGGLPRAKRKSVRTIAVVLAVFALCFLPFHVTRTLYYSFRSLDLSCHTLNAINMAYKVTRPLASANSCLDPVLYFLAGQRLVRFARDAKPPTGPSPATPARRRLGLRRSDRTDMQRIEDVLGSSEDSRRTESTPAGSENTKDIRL

[4] = target: T2, P2Y purinoceptor 6 (Homo sapiens, UniProt Q15077); test: Agonist activity at P2Y6 receptor expressed in human 1321 cells at 100 uM by calcium mobilization assay; assay type: functional, cell-based
T2 sequence (Q15077 whole entry): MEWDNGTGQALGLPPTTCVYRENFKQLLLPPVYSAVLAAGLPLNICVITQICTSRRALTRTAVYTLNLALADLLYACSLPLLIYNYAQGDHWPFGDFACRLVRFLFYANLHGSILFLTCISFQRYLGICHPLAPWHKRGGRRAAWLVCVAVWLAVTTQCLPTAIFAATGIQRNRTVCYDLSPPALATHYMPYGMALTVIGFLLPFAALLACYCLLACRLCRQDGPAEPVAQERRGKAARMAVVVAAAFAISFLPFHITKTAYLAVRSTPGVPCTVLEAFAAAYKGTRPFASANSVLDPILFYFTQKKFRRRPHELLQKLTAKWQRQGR
In short: (§1)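 1321N1 human astrocytoma cells expressing the recombinant receptor were loaded with Fluo-3 AM (2.5 µM final) for 60 min at 25 °C. Assay buffer: KCl 10, NaCl 118, CaCl2 2.5, MgCl2 1, HEPES 20, glucose 10 mM, pH 7.4. Cells were washed and then stimulated with compound. Intracellular calcium was read as the change in fluorescence (FLIPR). Values are EC50 in µM. SR means 5–20% of maximal response at the top concentration, usually 100 µM. NR means no response.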

[5] = target: T3, P2Y purinoceptor 1 (Homo sapiens, UniProt P47900); test: Agonist activity at human recombinant P2Y1 receptor expressed in human 1321 cells at 100 uM by calcium mobilization assay; assay type: functional, cell-based; in short: as §1
T3 sequence (P47900 whole entry): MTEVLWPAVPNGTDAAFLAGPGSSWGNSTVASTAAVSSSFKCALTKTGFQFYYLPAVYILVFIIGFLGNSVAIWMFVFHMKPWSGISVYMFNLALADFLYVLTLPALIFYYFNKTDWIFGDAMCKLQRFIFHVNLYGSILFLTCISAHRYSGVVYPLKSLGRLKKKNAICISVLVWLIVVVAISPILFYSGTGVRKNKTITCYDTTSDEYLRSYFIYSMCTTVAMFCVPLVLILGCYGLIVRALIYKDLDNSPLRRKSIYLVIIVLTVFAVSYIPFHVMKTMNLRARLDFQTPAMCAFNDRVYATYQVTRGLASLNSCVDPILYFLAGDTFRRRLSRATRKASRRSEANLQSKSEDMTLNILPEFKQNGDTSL

[6] = target: T3, P2Y purinoceptor 1; test: Agonist at human recombinant P2Y1 receptor expressed in human 1321 cells by calcium mobilization assay; assay type: functional, cell-based; in short: as §1
[7] = target: P2Y purinoceptor 4 (Homo sapiens) (UniProt P51582); test: Agonist activity at P2Y4 receptor expressed in human 1321 cells at 100 uM by calcium mobilization assay; assay type: functional, cell-based
Sequence of P2Y purinoceptor 4 (Homo sapiens) (P51582 whole entry): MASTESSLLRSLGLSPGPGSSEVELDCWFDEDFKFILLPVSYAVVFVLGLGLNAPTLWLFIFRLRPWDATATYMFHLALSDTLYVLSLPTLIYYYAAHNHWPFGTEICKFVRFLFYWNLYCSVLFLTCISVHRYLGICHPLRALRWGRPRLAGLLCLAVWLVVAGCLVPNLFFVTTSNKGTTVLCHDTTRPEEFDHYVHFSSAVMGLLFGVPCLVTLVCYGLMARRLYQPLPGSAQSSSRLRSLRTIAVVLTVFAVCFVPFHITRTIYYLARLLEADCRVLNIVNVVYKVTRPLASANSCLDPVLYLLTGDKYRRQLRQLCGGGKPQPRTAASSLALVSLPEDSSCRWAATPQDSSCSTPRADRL

[8] = target: P2Y purinoceptor 12 (Homo sapiens) (UniProt Q9H244); test: Antagonist activity at P2Y12 receptor assessed as inhibition of ADP-induced human platelet aggregation by washed platelet assay at 100 uM; assay type: functional
In short: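 Blood from healthy volunteers was anticoagulated with ACD and spun at 180g for 15 min to give PRP. Platelets were washed three times in HEPES-buffered saline, pH 7.4, with 0.2% BSA and 5 µM PGI2, then resuspended with 0.25 U/mL apyrase. The suspension held 1 mg/mL fibrinogen at 37 °C, stirred at 1000 rpm. Compound (usually 1 nM–100 µM) was added for 2 min, then ADP at EC90 (usually 1–10 µM). Optical aggregation was recorded for 8 min. IC50 came from a four-parameter logistic fit.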

[9] = target: T1, P2Y purinoceptor 2; test: Agonist activity at P2Y2 receptor expressed in human 1321 cells at 100 uM by calcium mobilization assay; assay type: functional, cell-based; in short: as §1
[10] = target: T2, P2Y purinoceptor 6; test: Agonist activity at P2Y6 receptor expressed in human 1321 cells by calcium mobilization assay; assay type: functional, cell-based; in short: as §1

| Compound | Kb [1] [µM] | Activity [2] | EC50 [3] [µM] | Activity [4] | Activity [5] | EC50 [6] [µM] | Activity [7] | inhibition [8] [%] | Activity [9] | EC50 [10] [µM] | Activity [8] |
| --- | --- | --- | --- | --- | --- | --- | --- | --- | --- | --- | --- |
| O=c1ccn([C@@H]2O[C@H](COP(=O)(O)OP(=O)(O)OP(=O)(O)OP(=O)(O)OC[C@@H]3O[C@H](n4ccc(=O)[nH]c4=O)[C@H]4OC(Cc5ccccc5)O[C@H]43)[C@H]3OC(Cc4ccccc4)O[C@H]32)c(=O)[nH]1 (some centres undefined) | 0.249 | Active | 14.6 | > 5% | inactive | – | – | – | – | – | – |
| Nc1ncnc2c1ncn2[C@@H]1O[C@H](COP(=O)(O)OP(=O)(O)OP(=O)(O)OP(=O)(O)OC[C@@H]2O[C@H](n3cnc4c(N)ncnc43)[C@@H](O)[C@H]2O)[C@@H](O)[C@H]1O | – | – | 0.072 | inactive | – | 0.426 | – | 63 | – | – | – |
| O=c1ccn([C@@H]2O[C@H](COP(=O)(O)OP(=O)(O)OP(=O)(O)OP(=O)(O)OC[C@@H]3O[C@H](n4ccc(=O)[nH]c4=O)[C@@H](O)[C@H]3O)[C@@H](O)[C@H]2O)c(=O)[nH]1 | – | – | – | – | inactive | – | – | – | – | 18.6 | inactive |
| O=c1ccn([C@@H]2O[C@H](COP(=O)(O)OP(=O)(O)OP(=O)(O)OC[C@@H]3O[C@H](n4ccc(=O)[nH]c4=O)[C@@H](O)[C@H]3O)[C@@H](O)[C@H]2O)c(=O)[nH]1 | – | – | 13.5 | – | inactive | – | – | – | – | 0.4 | inactive |
| CCCC1O[C@@H]2[C@H](O1)[C@@H](COP(=O)(O)OP(=O)(O)OP(=O)(O)OP(=O)(O)OC[C@@H]1O[C@H](n3ccc(=O)[nH]c3=O)[C@@H](O)[C@H]1O)O[C@H]2n1ccc(=O)[nH]c1=O (some centres undefined) | – | – | 0.098 | – | inactive | – | – | 44 | – | 30 | – |

Continued, values first:

| Kb [1] [µM] | Activity [2] | EC50 [3] [µM] | Activity [4] | Activity [5] | EC50 [6] [µM] | Activity [7] | inhibition [8] [%] | Activity [9] | EC50 [10] [µM] | Activity [8] | Compound |
| --- | --- | --- | --- | --- | --- | --- | --- | --- | --- | --- | --- |
| – | – | 13.9 | inactive | – | 4.39 | – | – | – | – | – | Nc1ncnc2c1ncn2[C@@H]1O[C@H](COP(=O)(O)OP(=O)(O)O)[C@H]2O[C@@H](Cc3ccccc3)O[C@H]21 |
| – | – | – | inactive | inactive | – | inactive | 75 | inactive | – | – | Nc1ncnc2c1ncn2[C@@H]1O[C@H](COP(=O)(O)O)[C@H]2O[C@@H](c3ccccc3)O[C@H]21 |
| – | – | – | – | inactive | – | – | – | inactive | 0.154 | – | O=c1ccn([C@@H]2O[C@H](COP(=O)(O)OP(=O)(O)OP(=O)(O)OC[C@@H]3O[C@H](n4ccc(=O)[nH]c4=O)[C@@H](O)[C@H]3O)[C@H]3OC(Cc4ccccc4)O[C@H]32)c(=O)[nH]1 (some centres undefined) |
| – | – | – | inactive | inactive | – | inactive | 47 | inactive | – | – | Nc1ncnc2c1ncn2[C@@H]1O[C@H](COP(=O)(O)O)[C@H]2O[C@@H](Cc3ccccc3)O[C@H]21 |
| – | – | 9.4 | – | – | 2.63 | – | – | – | 9.75 | – | O=C(Nc1ccccc1)Nc1ncnc2c1ncn2[C@@H]1O[C@H](COP(=O)(O)OP(=O)(O)O)[C@@H](O)[C@H]1O |
